The results in this text go back to ChEMBL document CHEMBL1649548, “Pharmacodynamics of SMP-601 (PTZ601) against vancomycin-resistant Enterococcus faecium and methicillin-resistant Staphylococcus aureus in neutropenic murine thigh infection models” (Antimicrob Agents Chemother, 2009).

Data set [1] is described as follows: fT>MIC required for inducing 1-log killing effect in methicillin-resistant Staphylococcus aureus TL-3677-infected mouse. Format: functional.
For data set [2], the system named is Staphylococcus aureus. As to the kind of experiment: Antibacterial activity against methicillin-resistant Staphylococcus aureus TL-3677 by broth microdilution method. In kind it is functional. A digest of the protocol: (§1)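 CLSI broth microdilution in cation-adjusted Mueller-Hinton broth; final inoculum approx. 10^5 CFU/well.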
Data set [3] concerns Enterococcus faecium. Nature of the data set: Antibacterial activity against vancomycin-resistant Enterococcus faecium TL-3621 by broth microdilution method. Format: functional. In short, it runs like this: as §1
The nature of data set [4]: fT>MIC required for inducing 1-log killing effect in vancomycin-resistant Enterococcus faecium TL-3273-infected mouse. Format: functional. A digest of the protocol:
(§2)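 Neutropenic ICR mice (cyclophosphamide), thighs inoculated with ~10^5–10^6 CFU/ml in BHIB with 1% carrageenan 2 h before therapy. Total 2.5–640 mg/kg sc over 24 h in 1–12 doses, with cilastatin 100 mg/kg.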

Data set [5] relates to Enterococcus faecium. Nature of the data set: Antibacterial activity against vancomycin-resistant Enterococcus faecium TL-3273 at 0.5 to 8 ug/mL by time-kill analysis in presence of 1% carrageenan. Format: functional, organism-based.
The nature of data set [6]: fT>MIC required for bacteriostatic effect in methicillin-resistant Staphylococcus aureus TL-3677-infected mouse. In kind it is functional.
Data set [7] is described as follows: Protein binding in mouse serum at 30 ug/ml by ultrafiltration method. In kind it is ADME, cell-free. The note with it: read-out: PB (converted).
Data set [8] in a line: fT>MIC required for inducing 2-log killing effect in methicillin-resistant Staphylococcus aureus SP-12249-infected mouse. Format: functional.
The nature of data set [9]: fT>MIC required for bacteriostatic effect in vancomycin-resistant Enterococcus faecium TL-3621-infected mouse. In kind it is functional. A digest of the protocol: as §2
The test system of data set [10] is Enterococcus faecium. As to the kind of experiment: Antibacterial activity against vancomycin-resistant Enterococcus faecium TL-3273 infected in ICR mouse assessed as reduction in bacterial burden at 2.5 to 640 mg/kg, sc in presence of 1% carrageenan. In kind it is functional, organism-based. A digest of the protocol: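 Male ICR mice made neutropenic with cyclophosphamide sc (150 mg/kg day −4, 100 mg/kg day −1). Thighs inoculated with ~10^5–10^6 CFU/ml in BHIB plus 1% carrageenan, 2 h before therapy. Total 2.5–640 mg/kg sc over 24 h in 1–12 divided doses, each with cilastatin 100 mg/kg. Thighs homogenised at 24 h, CFU plated; two mice (four thighs) per group.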

Data set [11] is described as follows: fT>MIC required for inducing 1-log killing effect in vancomycin-resistant Enterococcus faecium TL-3621-infected mouse. Format: functional. In short, it runs like this: as §2
Data set [12] relates to Staphylococcus aureus. As to the kind of experiment: Antibacterial activity against methicillin-resistant Staphylococcus aureus SP-12249 by broth microdilution method. In kind it is functional. A digest of the protocol: as §1
For orientation: Dilution methods test growth across graded concentrations, often in twofold steps.

Data set [13] in a line: fT>MIC required for bacteriostatic effect in methicillin-resistant Staphylococcus aureus SP-12249-infected mouse. Format: functional.
Data set [14] has as its system Enterococcus faecium. Nature of the data set: Antibacterial activity against vancomycin-resistant Enterococcus faecium TL-3273 by broth microdilution method. In kind it is functional. A digest of the protocol:
as §1

The nature of data set [15]: fT>MIC required for inducing 2-log killing effect in vancomycin-resistant Enterococcus faecium TL-3621-infected mouse. In kind it is functional. In short, it runs like this:
as §2

Data set [16] in a line: fT>MIC required for inducing 1-log killing effect in methicillin-resistant Staphylococcus aureus SP-12249-infected mouse. In kind it is functional.
A short description of data set [17]: fT>MIC required for inducing 2-log killing effect in methicillin-resistant Staphylococcus aureus TL-3677-infected mouse. In kind it is functional.
Data set [18] can be described thus: Protein binding in mouse serum at 10 ug/ml by ultrafiltration method. In kind it is ADME, cell-free. As to conditions: read-out: PB (converted).
The nature of data set [19]: fT>MIC required for bacteriostatic effect in vancomycin-resistant Enterococcus faecium TL-3273-infected mouse. Format: functional. In short, it runs like this: as §2
The nature of data set [20]: Protein binding in mouse serum at 100 ug/ml by ultrafiltration method. In kind it is ADME, cell-free. The note with it: read-out: PB (converted).
Data set [21] is described as follows: fT>MIC required for inducing 2-log killing effect in vancomycin-resistant Enterococcus faecium TL-3273-infected mouse. In kind it is functional. In short, it runs like this:
as §2

By MIC is commonly meant the least concentration at which growth counts as inhibited.

In brackets after ≈: the same amount, converted by molar mass. Activity calls are given as the source filed them. The rule behind the calls is not given here.

Regarding `C[C@H]1C=C(c2csc(SC3=C(C(=O)O)N4C(=O)[C@H]([C@@H](C)O)[C@H]4[C@H]3C)n2)CN1` [RAZUPENEM], the “fT>MIC” value is reported as 27% in [1]; 12% in [4]; 23% in data set [6]; 37% in [8]; 10% in data set [9]; 14% in [11]. Besides, the “fT>MIC” value was determined as 23% in data set [13]; 19% in data set [15]; 30% in data set [16]; 32% in data set [17]; 9% in [19]; 16% in data set [21]. Besides, the minimal inhibitory concentration (MIC) in the data set on Staphylococcus aureus [2] stood at 0.12 µg/mL (≈ 0.294 µM); against Enterococcus faecium [3], 2 µg/mL (≈ 4.91 µM); with Staphylococcus aureus [12], 1 µg/mL (≈ 2.45 µM); in the data set with Enterococcus faecium [14] it was 2 µg/mL (≈ 4.91 µM). For the same compound, the result with Enterococcus faecium [5] and in the data set on Enterococcus faecium [10] was Active. In addition, the fraction unbound at 30 ug/ml in data set [7] was 0.24. In addition, the fraction unbound at 10 ug/ml in [18] is 0.25. Further, the fraction unbound at 100 ug/ml in [20] is 0.22.
